The test system of one series is cells. As to the kind of experiment: Acute toxicity in cells. The format is cell-based.
For a further series, the target named is T1, full length SHP2 (Homo sapiens, UniProt Q06124).
T1 sequence (Q06124 1-593): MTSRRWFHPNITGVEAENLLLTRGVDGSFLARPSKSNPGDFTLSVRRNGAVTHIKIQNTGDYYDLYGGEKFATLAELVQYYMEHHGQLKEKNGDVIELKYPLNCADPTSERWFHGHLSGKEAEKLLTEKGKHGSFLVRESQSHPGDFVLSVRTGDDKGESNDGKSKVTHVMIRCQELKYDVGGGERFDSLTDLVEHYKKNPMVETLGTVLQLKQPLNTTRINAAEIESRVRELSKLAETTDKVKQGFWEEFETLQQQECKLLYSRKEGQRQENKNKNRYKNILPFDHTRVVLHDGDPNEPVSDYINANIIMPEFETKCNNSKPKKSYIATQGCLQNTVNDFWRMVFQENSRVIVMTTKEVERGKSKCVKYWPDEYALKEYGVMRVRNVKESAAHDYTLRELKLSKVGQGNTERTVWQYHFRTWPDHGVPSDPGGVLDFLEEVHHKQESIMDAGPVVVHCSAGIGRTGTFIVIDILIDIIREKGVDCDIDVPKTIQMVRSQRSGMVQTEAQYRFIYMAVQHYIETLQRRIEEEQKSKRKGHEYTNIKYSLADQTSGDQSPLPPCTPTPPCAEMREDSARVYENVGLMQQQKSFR
As to the kind of experiment: In vitro phosphatase activity assay, phospho-peptide substrate, Malachite Green. The class given is biochemical. As to conditions: for inhibition of SHP2 phosphatase activity (qualitative): phospho-peptide substrate. The gist of the method: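 Purified full-length SHP2 (0.1 μg) was preincubated with test compound for 30 min at room temperature in 25 mM Tris-HCl pH 7.4, 50 mM NaCl, 5 mM DTT, 2.5 mM EDTA. Phospho-peptide (also an N-SH2 activator) was added to 50 µM final and incubated 30 °C, 30 min. Freed phosphate was read by Malachite Green at OD620. Lineweaver-Burk used 0, 10, 20 μM; mean ± SD, three experiments.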

Another series addresses full length SHP1 (Homo sapiens, UniProt P29350). Description: In vitro phosphatase activity assay, phospho-peptide substrate, Malachite Green. The format is biochemical. As to conditions: data not shown.
Series [1] relates to SHP2 (full length WT, E76K, PTP domain). As to the kind of experiment: Phosphatase assay with pNPP as the substrate. The format is biochemical. As to conditions: 1 at 10 μM; any form of SHP2 protein. The gist of the method: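 SHP2 enzyme (0.1 μg; full-length WT, E76K or PTP domain) was incubated with test compound for 15 min at 37 °C in 25 mM Tris-HCl pH 7.4, 50 mM NaCl, 5 mM DTT, 2.5 mM EDTA. pNPP was added to 0.9 mg/ml final and incubated a further 15 min at 37 °C. Read-out was OD405. Three independent experiments.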

The target of series [2] is T2, full length WT SHP2 GST-fusion protein (Homo sapiens, UniProt Q06124).
T2 sequence (Q06124 1-593): T1 sequence (Q06124 1-593)
Description: Fluorescence titration. The format is binding. As to conditions: SHP2 3.0 µM, dose-dependent. An outline of the steps:
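GST-fusion full-length WT SHP2 was held at 3.0 μM in 20 mM Tris-HCl, pH 7.5, and titrated with rising test compound. Excitation was 295 nm and emission was read 360–500 nm. Inhibitor-alone fluorescence was subtracted. Relative intensity was plotted against log molar concentration. Three independent experiments; mean ± SD of triplicates from one representative run.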

The next series deals with T3, His-tagged SHP2 (Homo sapiens, UniProt Q06124).
T3 sequence (Q06124 1-593): T1 sequence (Q06124 1-593)
Description: Thermal shift assay. The format is binding. As to conditions: 5, 10, 60 µM. An outline of the steps: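 His-tagged SHP2 (1 µg) in 50 mM Tris-HCl pH 8.0, 500 mM NaCl, 50 mM imidazole was mixed with 5x Sypro Orange stock, 20 µl reaction. Test compound in DMSO was added to 5, 10 or 60 µM final; 1% DMSO served as control. Samples were heated 22–95 °C in 1 °C steps every 50 sec, and Tm was taken from melting curves. Mean ± SD of three independent experiments.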

For series [3], the system named is Ba/F3 cells. As to the kind of experiment: IL-3 dependent cell proliferation. The class given is cell-based, murine. As to conditions: IL-3 1.0 ng/mL, 48 hours. The gist of the method:
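Cell numbers were read 48 hours after treatment with the One Solution Cell Proliferation Assay kit. Three experiments; mean ± SD of triplicates from one representative experiment.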

For series [4], the system named is Ba/F3 cells. Description: IL-3-induced signaling, immunoblotting of p-Erk, p-Akt, p-Jak2, p-Stat5. The class given is cell-based, murine. As to conditions: 4 hours pretreatment, IL-3 2.0 ng/mL, dose-dependent. The gist of the method: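 Ba/F3 cells were starved overnight in serum- and cytokine-free RPMI1640, given test compound for 4 h, then stimulated with IL-3 2 ng/mL. Stimulation was 10 min for the dose series, or a time course at 20 µM. Cells were lysed in RIPA with NaF, Na3VO4 and protease inhibitors. 50 μg protein per lane went through SDS-PAGE and phospho-antibody immunoblotting with ECL. Blots were reprobed for total proteins. Three independent experiments.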

The subject of series [5] is mouse embryonic fibroblasts (WT, PTPN11 knockout, PTPN11 E76K/+). As to the kind of experiment: MEF proliferation. The format is cell-based. As to conditions: 6 μM. An outline of the steps: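 Ptpn11 fl/fl and +/+ MEFs were infected with adeno-Cre, then treated with test compound at 6 μM or DMSO. Growth was measured at 24, 48 and 72 h with the One Solution Cell Proliferation kit, and SHP2 loss was confirmed by immunoblot. Ptpn11 E76K/+ and +/+ MEFs at 6 μM were counted with the same kit. Three experiments; mean ± SD of triplicates from one representative.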

Another series relates to H661 cells (PTPN11 N58S). As to the kind of experiment: Lung cancer cell proliferation. The format is cell-based, human. As to conditions: 48 hours, dose-dependent; more sensitive than H596. The gist of the method: (§1)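 Human lung cancer H661 (PTPN11 N58S/+) and H596 (WT PTPN11) cells were exposed to graded test compound for 48 hours, with DMSO controls. Cell number was measured by One Solution Cell Proliferation Assay kit. Three experiments; mean ± SD of triplicates from one representative experiment.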

A further series concerns H596 cells (WT PTPN11). Description: Lung cancer cell proliferation. As to conditions: 48 hours, dose-dependent. The format is cell-based, human. The gist of the method: as §1
The subject of the next series is H661 cells. As to the kind of experiment: Cell cycle analysis, propidium iodide staining and FACS. The class given is cell-based, human. As to conditions: 10 and 20 μM, 24 hours. The gist of the method:
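H661 cells (PTPN11 N58S/+) were treated with test compound at 0, 10 or 20 μM, stained with propidium iodide and analysed by FACS. Profiles are representative of three independent experiments.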

Series [6] deals with myeloid progenitors from PTPN11 E76K/+ mice. As to the kind of experiment: Colony-forming unit assay, mouse bone marrow cells. The format is cell-based. As to conditions: GM-CSF 1.0 ng/mL, 7 days, vs WT control cells. An outline of the steps:
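Bone marrow from Ptpn11E76K/+/Mx1-Cre+ and Ptpn11+/+/Mx1-Cre+ mice was plated at 2×10^4 cells/mL in 0.9% methylcellulose IMDM (30% FBS, glutamine, β-mercaptoethanol, GM-CSF 1.0 ng/mL) with graded test compound or DMSO. Cultures ran 7 days at 37 °C in 5% CO2. Myeloid colonies (CFU-GM, CFU-M) were counted and normalized to WT DMSO colonies. Mean ± SD of three independent experiments.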

Series [7] concerns myeloid blasts from JMML patients with the PTPN11 E76K/+ mutation. Description: Colony-forming unit assay, JMML patient cells. The class given is cell-based, human. As to conditions: GM-CSF 1.0 ng/mL, 14 days.

full length SHP1, sequence (P29350 whole entry, the tested form may be a part): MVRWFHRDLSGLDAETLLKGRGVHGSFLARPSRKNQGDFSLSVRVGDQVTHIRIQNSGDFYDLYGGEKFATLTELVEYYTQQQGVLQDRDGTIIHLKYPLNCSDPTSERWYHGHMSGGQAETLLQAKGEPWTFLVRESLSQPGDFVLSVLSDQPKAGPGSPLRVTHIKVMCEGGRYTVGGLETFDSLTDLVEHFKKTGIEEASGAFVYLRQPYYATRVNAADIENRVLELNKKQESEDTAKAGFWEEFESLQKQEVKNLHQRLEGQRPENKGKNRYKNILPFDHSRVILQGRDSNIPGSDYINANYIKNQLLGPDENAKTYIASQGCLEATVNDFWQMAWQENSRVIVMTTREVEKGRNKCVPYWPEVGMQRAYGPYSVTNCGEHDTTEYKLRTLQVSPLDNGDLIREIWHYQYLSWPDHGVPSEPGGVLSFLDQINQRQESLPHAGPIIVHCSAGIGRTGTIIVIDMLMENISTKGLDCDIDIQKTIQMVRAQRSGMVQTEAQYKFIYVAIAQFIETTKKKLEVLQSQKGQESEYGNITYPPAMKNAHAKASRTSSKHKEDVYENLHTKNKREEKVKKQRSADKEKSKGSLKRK

As to `CCOc1cc(O)c(C(=O)/C=C/c2ccc(Cl)cc2Cl)cc1CN1CCCCC1` [LY1], the toxicity in cells entry in the series with cells was “acute toxicity in cells”.

As to `CCOc1cc(O)c(C(=O)/C=C/c2ccc(Cl)cc2Cl)cc1CN(CC)CC` [LY3], on full length SHP2, the “inhibition of SHP2 phosphatase activity (qualitative)” value is reported as “good effects on SHP2”. At full length SHP1, the “inhibition of SHP1 relative to SHP2 (qualitative)” value was “inhibited the SHP1 phosphatase to a similar extent”.

Turning to `CCOc1cc(O)c(C(=O)/C=C/c2ccc(Cl)cc2Cl)cc1CN1CCNCC1C` (stereo not drawn) [LY5], at full length SHP2, the “inhibition of SHP2 phosphatase activity (qualitative)” value is “good effects on SHP2”. The “inhibition of SHP1 relative to SHP2 (qualitative)” value against full length SHP1 is “inhibited the SHP1 phosphatase to a similar extent”.

For the molecule `CCOc1cc(O)c(C(=O)/C=C/c2ccc(Cl)cc2Cl)cc1CN1C[C@@H](O)C[C@@H]1C(C)=O` [LY7], the toxicity in cells entry in the series on cells is “acute toxicity in cells”.

Take `CCOc1cc(O)c(C(=O)/C=C/c2ccc(Cl)cc2Cl)cc1CN1CCC=C(n2c(=O)[nH]c3ccccc32)C1` [compound 1, (E)-1-(1-(5-(3-(2,4-dichlorophenyl)acryloyl)-2-ethoxy-4-hydroxybenzyl)-1,2,5,6-tetrahydropyridin-3-yl)-1H-benzo[d]imidazol-2(3H)-one]: the “type of inhibition (Lineweaver-Burk plot)” value on full length SHP2 (0, 10, 20 μM, Vmax decreased, Km increased) is recorded as “mixed type inhibitor”. Besides, the “inhibitory function in presence of Triton X-100” value at full length SHP2 (0.001% Triton X-100 in assay buffer) is given as “not decreased”. The “inhibition of SHP2 in presence of Triton X-100” value on full length SHP2 (0.01% Triton X-100) is on record as “diminished”. Besides, the “inhibition of SHP2 phosphatase activity (qualitative)” value against full length SHP2 is recorded as “most active compound among the remaining compounds”. In addition, on full length SHP2 (washing), the “1/SHP2 binding after extensive washing of enzyme-inhibitor complex” value is “stable”. The “effect on capability of SHP2 to dephosphorylate pNPP” value in series [1] was “did not affect”. Further, in series [2], the “quenching of SHP2 fluorescence” value is on record as “strong quenching”. Further, at His-tagged SHP2, the “shift in melting temperature (Tm)” value is “dose-dependent right shifts”. Besides, the cell growth result in the series with Ba/F3 cells [3] is “significantly suppressed cell growth”. For the same molecule, the “IL-3-induced activation (phosphorylation) of Erk, Akt, Jak2, Stat5” value in the series on Ba/F3 cells [4] is given as “inhibited”. Besides, the “cell growth of PTPN11 E76K/+ MEFs” value in series [5] was “significantly decreased cell growth”. The “proliferation of WT MEFs” value in series [5] (24, 48, 72 hours) is recorded as “markedly decreased”. In addition, the “proliferation of PTPN11-depleted MEFs” value in [5] (PTPN11 knockout) is “did not show a significant effect”. Further, the “proliferation of H661 cells” value in the series with H661 cells (PTPN11 N58S) is “inhibited proliferation”. Further, the “proliferation of H596 cells” value in the series with H596 cells (WT PTPN11) was “inhibited proliferation”. Besides, the cell cycle change entry in the series with H661 cells is on record as “pronounced G2/M arrest”. For the same molecule, the “inhibition of colony-forming capability of SHP2 E76K-expressing progenitors” value in [6] is given as “much more sensitive than control cells”. Moreover, in series [7], the “colony formation of JMML myeloid blasts” value is reported as “exquisitely sensitive”.

Source of the values: article PMC6467801 (Journal of medicinal chemistry, 2018).
